m5-HT2A agonist: mouse Htr2a agonists via beta-arrestin recruitment, primary screen, cell-based, luminescence | 5-hydroxytryptamine receptor 2A (Mus musculus), P35363 | CHO-K1 mHTR2A beta-arrestin complementation; percent of 30 µM serotonin response | activation, % at 7.6 µM | hit rate 0.66% among 360,000;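 active = activation above a run cutoff, the mean activation of all tested compounds plus 3 SD, cut at about 14% in these data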;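 also: 0% = plate median of compound wells and 100% = 30 µM serotonin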
MC4R antagonist: MC4R antagonists of cAMP signaling, primary screen, cell-based, TR-FRET, antagonist arm of biased-ligand search. MC4R-expressing cells, MTII-stimulated cAMP, LANCE TR-FRET. inhibition, % at 6.5 µM. hit rate 0.48% among 360,000;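 active = inhibition above its plate's cutoff, the mean of tested wells on that plate plus 3 SD, cut at about 29% in these data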;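 also: 0% = Melanotan II alone and 100% = Melanotan II plus saturating MCL0020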
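System: U2OS cells stably expressing human melanocortin 4 receptor (MC4R). Reagent: Melanotan II challenge after compound preincubation. Doses: 6.5 µM. Times: 30-min compound, 1-h challenge, 1-h detection, room temperature. Measured by: TR-FRET with Eu-cAMP and labeled anti-cAMP, 671 nm. Replicates: singlicate.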
Lipid droplet: inhibitors of hepatocyte lipid droplet formation, primary screen, imaging, high-throughput imaging, BODIPY stain. inhibition, % at 6.5 µM. hit rate 0.4% among 240,000. AML12 mouse hepatocytes, oleate lipid droplets. AID 1656, 2009;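 active = lipid droplet intensity inhibited by at least 50%, with more than 500 cells counted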
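Material – AML12 mouse liver cells · Also added – oleate loading, 100 µM · Compound dosing – 6.5 µM single-point dosing · Times – overnight treatment with compound plus oleate · Measured by – fluorescence imaging, 20x objective, two fields per well · Read-out – percent inhibition of filter-corrected integrated lipid droplet intensity per well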
PREPL inhibitor: PREPL enzyme inhibitors, primary screen, biochemical, fluorescence polarization | Prolyl endopeptidase-like (Homo sapiens), Q4J6C6 | recombinant PREPL, fluorescence polarization activity-based probe | inhibition, % at 5.96 µM | hit rate 0.68% among 320,000; in the data active = inhibition above about 43%;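 also: 0% = enzyme with DMSO and 100% = wells lacking enzyme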
Target sequence (Q4J6C6 whole entry, looked up): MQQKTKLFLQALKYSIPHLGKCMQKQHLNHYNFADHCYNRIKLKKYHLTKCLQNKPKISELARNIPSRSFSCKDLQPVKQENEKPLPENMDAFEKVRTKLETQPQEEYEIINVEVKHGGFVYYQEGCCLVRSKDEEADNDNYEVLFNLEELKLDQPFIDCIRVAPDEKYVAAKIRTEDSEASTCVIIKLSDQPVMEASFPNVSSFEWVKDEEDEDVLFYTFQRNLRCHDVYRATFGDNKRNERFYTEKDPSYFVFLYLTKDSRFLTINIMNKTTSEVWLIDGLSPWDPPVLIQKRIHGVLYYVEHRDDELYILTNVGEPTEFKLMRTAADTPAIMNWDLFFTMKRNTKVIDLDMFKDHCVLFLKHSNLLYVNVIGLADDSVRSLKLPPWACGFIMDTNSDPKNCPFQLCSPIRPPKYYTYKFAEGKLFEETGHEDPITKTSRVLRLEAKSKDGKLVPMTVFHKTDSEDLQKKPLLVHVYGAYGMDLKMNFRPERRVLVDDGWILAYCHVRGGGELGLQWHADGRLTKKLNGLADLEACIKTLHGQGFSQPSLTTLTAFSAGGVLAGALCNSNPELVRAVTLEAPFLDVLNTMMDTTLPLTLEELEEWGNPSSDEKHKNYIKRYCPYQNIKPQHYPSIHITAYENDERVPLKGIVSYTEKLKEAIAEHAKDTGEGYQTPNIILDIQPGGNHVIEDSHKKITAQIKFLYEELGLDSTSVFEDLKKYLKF
NTR1 ag: agonists of human NTR1, primary screen, imaging, U2OS cells, beta-arrestin-GFP, high content; hit rate 0.17% among 330,000; Neurotensin receptor type 1 (Homo sapiens), P30989; NTR1-U2OS beta-arrestin-GFP spot imaging, agonist mode; activation, % at 20 µM;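 active = activation at or above 40% of the spot to cytoplasm intensity ratio, with at least 20 cells analyzed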;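 also: 0% = DMSO without peptide and 100% = 100 nM NTR1 peptide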
MC4R barr agon: MC4R agonists recruiting beta-arrestin, primary screen, cell-based, luminescence, agonist arm of biased-ligand search; Melanocortin receptor 4 (Homo sapiens), P32245; U2OS MC4R beta-arrestin complementation; percent of melanotan II response, DMSO zero; activation, % at 8.9 µM; hit rate 0.98% among 360,000;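 active = activation above a per-plate cutoff, the mean activation of sample wells on that plate plus 3 SD, cut at about 8% in these data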
MC4R barr conf: MC4R beta-arrestin agonists, retest, confirmation, cell-based, luminescence, U2OS. AID 602192, 2012. shares compounds with MC4R barr agon. U2OS MC4R beta-arrestin recruitment; scaled DMSO 0%, Melanotan II 100%. activation, % at 8.9 µM. hit rate 31% among 2,400;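 active = mean activation across replicates above the hit cutoff set in the earlier primary screen, cut at about 8% in these data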
MOR DOR agonist: agonists of MOR-DOR heterodimerization, counter-screen for MC4R biased agonist project, cell-based, luminescence; shares compounds with MC4R barr agon; U2OS PathHunter beta-arrestin, beta-gal luminescence; percent of deltorphin B response, DMSO zero; activation, % at 9.2 µM; hit rate 5.8% among 2,400; AID 602194, 2012;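 active = mean activation across replicates exceeds the hit threshold derived in the earlier primary screen, cut at about 18% in these data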;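 also: 100% = deltorphin B at 0.9 µM final and 0% = DMSO alone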
* = called active by the depositor; . = no result given. Compounds with a hit are over-represented: about 2.7% of the library has one in this group of screens.

SMILES | m5-HT2A agonist | MC4R antagonist | Lipid droplet | PREPL inhibitor | NTR1 ag | MC4R barr agon | MC4R barr conf | MOR DOR agonist
COc1ccc(OC)c(CCNC(=O)CCC(=O)N2CCOc3ccc(C)cc32)c1 | -4 | 0 | 21 | 9 | -2 | 0 | . | .
COc1ccccc1OCC(=O)Nc1ccc(NC(=O)COc2ccccc2OC)cc1 | -2 | -2 | 0 | 11 | 2 | 18* | 23* | 17
CN1C(=O)/C(=C/c2ccc(OCc3ccc(F)cc3)cc2)N(C)C1=S | -5 | -2 | -10 | 6 | 0 | -1 | . | .
Cc1csc(NC(=O)c2ccc3nc[nH]c3c2)n1 | 2 | 4 | -6 | 12 | 2 | 2 | . | .
Cc1ccc(S(=O)(=O)Nc2ccc(Nc3ccccc3)cc2)cc1 | -5 | 9 | 30 | -16 | 10 | 9.7* | 1 | 9
CCc1cc2cc(C)ccc2nc1SCC(=O)NC1CCCC1 | 1 | 5 | 12 | 7 | 7 | 11* | -1 | 8
Cc1cccc(NC(=O)c2sc3nc(-c4ccccc4)cn3c2C)n1 | 0 | 4 | 21 | 12 | 5 | 0 | . | .
Cc1ccc(NC(=O)C2CCN(S(=O)(=O)c3ccc(Cl)c(C(F)(F)F)c3)CC2)nc1 | -2 | 2 | . | -4 | 0 | 9.9* | 2 | 7
Cc1c(-c2ccc(F)cc2)nc(N)c(C#N)c1-c1cccnc1 | -2 | 10 | 6 | -3 | 2 | 1 | . | .
Cc1ccc(Sc2ccc(NC(=O)CCl)cc2)cc1C | 10 | 14 | 30 | -2 | 6 | 19* | 17* | 6
CCOc1ccc(-c2nc3scc(-c4cccs4)c3c(=O)[nH]2)cc1 | 6 | -2 | 1 | 3 | 5 | 28* | 12* | 2
O=C(Nc1ccn(CCCNCc2cccc3ccccc23)c(=O)n1)OCc1ccccc1 | -5 | 5 | . | . | . | -1 | . | .
O=C(Nc1cc(S(=O)(=O)N2CCCC2)ccc1OCC(F)(F)F)c1ccncc1 | -1 | 3 | . | . | . | 0 | . | .
Nc1ccc(S(=O)(=O)Nc2nccc(/C=C/c3ccc([N+](=O)[O-])cc3)n2)cc1 | -1 | 13 | -4 | 6 | 0 | 2 | . | .
COc1cccc(-c2cc(C(=O)Nc3ccccc3)c3ccccc3n2)c1 | 2 | 5 | . | 0 | 1 | 5 | . | .
Cc1ccc(COC(=O)Cc2coc3cc(O)ccc23)cc1 | -5 | 5 | 7 | 3 | 0 | 9.9* | 3 | 11
COc1cccc2cc(C(=O)CS(=O)(=O)c3ccc(Cl)cc3)c(=O)oc12 | 0 | -1 | -1 | 10 | 1 | -1 | . | .
CC(C)OCCCNC(=O)c1cc(S(=O)(=O)N2CCc3ccccc32)cn1C | -3 | -1 | -7 | 2 | 1 | 1 | . | .
Cc1cccc2sc(N(CCCN(C)C)C(=O)c3ccc(Cl)s3)nc12 | 11 | 0 | 4 | -64 | 5 | 11* | 4 | 6
CCCCN(C(=O)C1CCCC1)C1CCS(=O)(=O)C1 (stereo unspecified) | 1 | -6 | . | . | 0 | 2 | . | .
Nc1ccc(S(=O)(=O)Nc2nccc(/C=C/c3ccc(Cl)cc3)n2)cc1 | -3 | 5 | 7 | 14 | 0 | 21* | -1 | 2
O=C(OCC(=O)N(Cc1ccccc1)Cc1ccccc1)c1cccc(O)c1 | 0 | 3 | . | -6 | 2 | 9.7* | 1 | 7
Cc1nc2ccccc2c2oc(C(=O)Nc3ccc(C(C)C)cc3)cc12 | 0 | 3 | -24 | -18 | 10 | 27* | 9.2* | 4
CC(=O)Nc1cc(-c2cccc(C(=O)N(C)C)c2)cn2c(-c3ccccc3)cnc12 | -2 | 14 | . | . | . | 1 | . | .
CO/N=C(/CS(=O)Cc1ccc(Cl)cc1)c1ccc(Cl)cc1 (stereo unspecified) | -1 | 11 | -5 | -15 | 4 | 14* | 0 | 6
SMILES | m5-HT2A agonist | MC4R antagonist | Lipid droplet | PREPL inhibitor | NTR1 ag | MC4R barr agon | MC4R barr conf | MOR DOR agonist
O=C(Nc1ccccc1)c1cc2ccccc2c(=O)s1 | -4 | -4 | 3 | -4 | 3 | 13* | 0 | 5
NC(Cc1ccccc1)c1csc(NC(=O)c2cccc(OC(F)(F)F)c2)n1 (stereo unspecified) | -5 | 5 | . | . | . | -1 | . | .
CCCCn1c(N)c(N(CCOC)C(=O)c2ccc3c(c2)C(=O)N(c2cc(C)ccc2C)C3=O)c(=O)[nH]c1=O | 6 | 3 | 1 | 2 | 1 | -2 | . | .
Cc1cc(S(=O)(=O)N2CCOCC2)ccc1OCC(=O)Nc1ccc(F)c(Cl)c1 | 4 | -1 | 14 | 4 | 1 | 16* | -2 | 4
Cc1cc(Br)ccc1SCC(=O)OC/C(O)=C(\C#N)c1nc2ccccc2[nH]1 | -3 | 20 | -14 | -14 | 4 | 12* | 3 | 2
CN(C(=O)COC(=O)/C=C/c1ccc(S(=O)(=O)N2CCc3ccccc32)cc1)C1CCS(=O)(=O)C1 (stereo unspecified) | 7 | 3 | 9 | 13 | -1 | 0 | . | .
O=C(NNC(=O)c1ccccc1C(F)(F)F)c1csc(N2CCOCC2)n1 | 6 | 8 | -10 | 11 | -1 | -2 | . | .
Cc1ccc(C(C)C)c(OCCNC(=O)c2ccccc2O)c1 | -1 | 4 | 1 | 5 | 2 | 13* | 3 | 11
CN(C)CCCN(C(=O)/C=C/c1cccs1)c1nc2ccc(F)cc2s1 | -6 | -7 | 16 | -12 | -1 | 10* | 16* | 8
O=C(COn1nnc2ccc(Cl)cc21)NC12CC3CC(CC(C3)C1)C2 | -2 | 6 | 15 | 4 | 0 | 13* | 4 | 12
O=C(CSc1nc2c(sc3ccccc32)c(=O)n1Cc1ccco1)NCC1CCCO1 (stereo unspecified) | -2 | 10 | -26 | -8 | 18 | 22* | 0 | 1
Cc1cccc(NC(=O)CSc2nc3ccccc3nc2N2CCCCC2)c1 | 2 | 9 | 31 | -9 | 3 | 2 | . | .
COc1ccc(O[C@H]2C=C[C@@H](c3ccccc3)O[C@@H]2COC(=O)CC/C(C)=N/OC[C@@H](O)[C@H]2O[C@@H]3OC(C)(C)O[C@@H]3[C@H]2O)cc1 | . | . | -3 | 20 | 2 | . | . | .
CC(C)C[C@@H](CN1CCC[C@@H]1CN1C(=O)C(=O)NC[C@@H]1Cc1ccccc1)N1C[C@H](Cc2ccccc2)N(CC2CCCCC2)C(=O)C1=O | -3 | . | . | . | . | . | . | .
COc1ccc(S(=O)(=O)N2CCOCC2)cc1NC(=O)c1ccccc1-c1ccc(C(F)(F)F)cc1 | -5 | 18 | -17 | 0 | 2 | 10* | 0 | 2

Screening results: PubChem BioAssay, several laboratories
